The values below come from paper PMC3983674 (Journal of immunology (Baltimore, Md. : 1950), 2014).

Ends that are not written are not given here.

A short description of data set [1]: Cytosolic peptide stability assay. The settings on record: for half-life: human, s9; for A02-SL9 epitope half-life reduced by (fold vs control): average of 4 experiments, Fig 3B.
For data set [2], the system named is purified mouse or human 20S proteasomes. The settings on record: ref [30]–[32]; cited from earlier work.
The subject of a further data set is PBMC cytosolic extracts. The data set is described as follows: HIV epitope processing assay. In kind it is biochemical, human.
In data set [3] the test system is HLA-matched B cells infected with VSVg-pseudotyped HIV. The format is cell-based, human.
In data set [4] the test system is caspase-like activity of proteasomes. The data set is described as follows: Proteasome caspase-like activity in live PBMC. The format is cell-based, human. The settings on record: PI pretreatment 30 min 37°C, Fig 1C.
In a further data set the test system is aminopeptidase. The data set is described as follows: Aminopeptidase activity in live PBMC. In kind it is cell-based, human. Conditions: for Effect on aminopeptidase activities: live PBMC, increasing concentrations, Fig 1C.
Data set [5] deals with tryptic activity of proteasomes. The data set is described as follows: Proteasome tryptic activity in live PBMC. In kind it is cell-based, human. The settings on record: increasing concentrations, Fig 1C. The procedure, abridged:
(§1)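 Fresh PBMC were isolated from HIV-negative donor buffy coats by Ficoll-Hypaque and pretreated for 30 min at 37°C with increasing concentrations of test compound (DMSO solutions). Digitonin (0.0025% final) was added, then Suc-LLVY-Amc (chymotryptic) or BocLRR-Amc (tryptic), each at 50 µmol/L. Fluorescence was read every 5 min at 37°C. Maximum slope, minus no-cell background, was expressed as % of the DMSO control. MG-132 (10 µmol/L) was used as the specificity control. Data are from 6–8 donors.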

Data set [6] has as its system chymotryptic activity of proteasomes. The data set is described as follows: Proteasome chymotryptic activity in live PBMC. The format is cell-based, human. Conditions: PI pretreatment 30 min 37°C, increasing concentrations, Fig 1C. The procedure, abridged:
as §1

For data set [7], the system named is proteasomal and aminopeptidase activities. Kind of data set: Proteasomal and aminopeptidase activities in PBMC. The format is cell-based, human. The settings on record: unpublished data.
The nature of the next data set: in vitro. The settings on record: human, s9.

Turning to `CC(C)c1nc(CN(C)C(=O)N[C@H](C(=O)N[C@@H](Cc2ccccc2)C[C@H](O)[C@H](Cc2ccccc2)NC(=O)OCc2cncs2)C(C)C)cs1` [Ritonavir], in data set [1] (several peptides, unpublished data), the “Cytosolic stability of optimal epitopes derived from CMV, HCV, Influenza or EBV” value is “increasing”. Also, the “Activity of purified mouse or human 20S proteasomes and proteasome activity in immortalized cells” value (shortened to “Activity … in immortalized cells”) in [2] was “inhibit”. The “ISW9 as % of total peptides” value in the data set on PBMC cytosolic extracts (3ISW9 degradation, 10 µM PI, 60 min, 3% in control) stood at 14%. In the data set with PBMC cytosolic extracts (supplemental figure 3), the “Production of A25-QW11 epitope from 3ISW9” value is listed as “reduced” and the “Production of B15-HL9 epitope from 3ISW9” value was “reduced”. In data set [3], the “Kinetics of killing and maximum lysis by B57-ISW9 CTL” value is “enhanced”; the “Kinetics of killing and maximum lysis by B57-KF11 CTL” value was “slower and the maximum lysis reduced”. Also, in [4], the “Effect on proteasomal caspase-like activity” value is reported as “did not enhance”.
A word on the half-life: it is how long it takes for the measured level to halve. A higher half-life goes with slow decline. `CC[C@H](C)[C@H](NC(=O)[C@H](C)N)C(=O)N[C@@H](Cc1ccccc1)C(=O)N[C@@H](CCC(N)=O)C(=O)N[C@@H](CO)C(=O)N[C@@H](CO)C(=O)N[C@@H](CCSC)C(=O)N[C@H](C(=O)N[C@@H](CCCCN)C(=O)O)[C@@H](C)O` [ATK9] came in with a half-life in data set [1] of 37.2 min.
Turning to `COC(=O)N[C@H](C(=O)N[C@@H](Cc1ccccc1)[C@@H](O)CN(Cc1ccc(-c2ccccn2)cc1)NC(=O)[C@@H](NC(=O)OC)C(C)(C)C)C(C)(C)C` [Atazanavir], the “Effect on aminopeptidase activities” value with aminopeptidase is listed as “no change”. Moreover, the “A02-SL9 epitope half-life reduced by (fold vs control)” value in data set [1] (PBMC extracts pretreated with 2 µM or 5 µM PI) was 1.33 fold. Further, the “Effect on proteasome tryptic activity” value in [5] was “not affected”. In addition, the “Effect on chymotryptic activity of proteasome” value in data set [6] is “did not change”.
The compound `CC[C@H](C)[C@H](NC(=O)[C@@H](NC(=O)[C@H](CCC(=O)O)NC(=O)[C@@H]1CCCN1C(=O)[C@H](CO)NC(=O)[C@H](Cc1ccccc1)NC(=O)[C@H](C)NC(=O)[C@@H](N)CCCCN)C(C)C)C(=O)N1CCC[C@H]1C(=O)N[C@@H](CCSC)C(=O)N[C@@H](Cc1ccccc1)C(=O)O` [KF11] displayed a half-life in data set [1] of 25.7 min.
Regarding `CC(C)C[C@H](NC(=O)[C@@H](O)[C@H](N)Cc1ccccc1)C(=O)O` [Bestatin], the “Aminopeptidase activity reduced by (fold compared to the control)” value in the data set with aminopeptidase (120 µM) is 20 fold. Further, the “Aminopeptidase activity, max slope of fluorescence emission” value in the data set with aminopeptidase (PBMC, 120 µM inhibitor, Leu-amc, control max slope 145.35) was determined as 7.25.
With `CC(C)(C)NC(=O)[C@@H]1CN(Cc2cccnc2)CCN1C[C@@H](O)C[C@@H](Cc1ccccc1)C(=O)N[C@H]1c2ccccc2C[C@H]1O` [Indinavir], the “Effect on aminopeptidase activities” value with aminopeptidase was “no change”. Moreover, in data set [3], the “Killing of HIV-infected cells by A11-ATK9 CTL, reduced by (fold vs DMSO)” value is 3 fold and the “Killing of HIV-infected cells by B57-KF11 CTL, reduced by (fold vs DMSO)” value turned out to be 1.9 fold. Also, the “Effect on proteasomal caspase-like activity” value in data set [4] is on record as “not affected”. For the same compound, the “Effect on proteasome tryptic activity” value in data set [5] is “not affected”.
As for `Cc1c(O)cccc1C(=O)N[C@@H](CSc1ccccc1)[C@H](O)CN1C[C@H]2CCCC[C@H]2C[C@H]1C(=O)NC(C)(C)C` [Nelfinavir], the “A02-SL9 epitope half-life reduced by (fold vs control)” value in data set [1] ([…]) was determined as 1.25 fold. For the same compound, in [2], the “Activity … in immortalized cells” value is “inhibit”. Also, in [3], the “Effect on killing of HIV-infected cells by B57-ISW9 CTL” value is “had no effect”; the “Killing of HIV-infected cells by A11-ATK9 CTL, reduced by (fold vs DMSO)” value amounted to 4.8 fold; the “Killing of HIV-infected cells by B57-ISW9 CTL, inhibited (fold vs DMSO)” value worked out at 1.2 fold; the “Killing of HIV-infected cells by B57-KF11 CTL, reduced by (fold vs DMSO)” value was found to be 2.44 fold. Besides, the “Lysis of HIV-infected cells by B57-TW10 CTL, decreased (fold vs DMSO)” value in [3] was found to be 1.46 fold. Further, the “Effect on proteasomal caspase-like activity” value in data set [4] is listed as “not affected”.
For `CC(C)CN(C[C@@H](O)[C@H](Cc1ccccc1)NC(=O)O[C@H]1CO[C@H]2OCC[C@H]21)S(=O)(=O)c1ccc(N)cc1` [Darunavir], the “Effect on aminopeptidase activities” value with aminopeptidase is given as “no change”. The “Effect on proteasomal caspase-like activity” value in data set [4] was “not affected”. Further, in data set [5], the “Effect on proteasome tryptic activity” value is “not affected”. In addition, the “Effect on chymotryptic activity of proteasome” value in data set [6] is recorded as “did not change”.
Take `CC(C)(C)NC(=O)[C@@H]1C[C@@H]2CCCC[C@@H]2CN1C[C@@H](O)[C@H](Cc1ccccc1)NC(=O)[C@H](CC(N)=O)NC(=O)c1ccc2ccccc2n1` [Saquinavir]: the “Activity … in immortalized cells” value in data set [2] is on record as “inhibit”. In addition, the “2-ISW9 ([…]) precursor production vs control or Kaletra treatment” value with PBMC cytosolic extracts (3ISW9 degradation, 10 µM) is “at least twice less”.
Consider `Nc1ccn([C@@H]2CS[C@H](CO)O2)c(=O)n1` [lamivudine, Lamivudine], for which the “Effect on the proteasomal and aminopeptidase activities” value in [7] was “did not have any significant effect”.
As to `CC(C)Nc1cccnc1N1CCN(C(=O)c2cc3cc(NS(C)(=O)=O)ccc3[nH]2)CC1` [Delavirdine], in data set [7], the “Effect on the proteasomal and aminopeptidase activities” value is “did not have any significant effect”.
For the compound ISPRTLNAW [ISW9], the half-life in “in vitro” was 14.8 min.
